The text below walks through data of ChEMBL document CHEMBL4431364, “Discovery and synthetic optimization of a novel scaffold for hydrophobic tunnel-targeted autotaxin inhibition” (Bioorg Med Chem, 2016).

Structures are written as SMILES.

In this assay the target is Autotaxin (Homo sapiens, UniProt Q13822). The assay is described as follows: Inhibition of C-terminal FLAG tagged human recombinant ATX expressed in insect sf9 cells at 10 uM using FS-3 as substrate measured every 2 mins for 60 mins by FRET assay. A digest of the protocol:
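10 μM compound with 10 nM human FLAG-fusion ATX in pH 8.0 Tris buffer (30 μM BSA, 1 mM CaCl2, 1 mM MgCl2, 5 mM KCl, 140 mM NaCl) and 1 μM FS-3. Fluorescence at ex 485/em 520 nm read every 2 min for 60 min at 37 °C. Normalized to no-ATX (0%) and ATX without compound (100%). Triplicate.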
On to `CC(C)COc1cnc(SSc2ncc(OCC(C)C)cn2)nc1`, for which the inhibition was determined as 20.6%. For `Cc1cc(C(=O)CSc2ccc(Cl)cc2)cc(C)c1OC(=O)N(C)C`, the inhibition came out at 6.06%. For `O=S(=O)(c1ccc(OC(F)(F)F)cc1)N1CCC(N2CCN(c3ccccc3F)CC2)CC1` the value was 8.43%; for `COc1ccccc1N1CCN(/N=C(\C)c2ccc3ccccc3c2)CC1`, -0.74%; for `Clc1ccc(Cl)c2c1CC(N1CCN(c3ncccn3)CC1)S2` (configuration not stated), 9.03%. As for `COc1ccc(C2OCC3OC(OC)C(O)C(O)C3O2)cc1OCc1ccccc1` (configuration not stated), the inhibition is -4.83%.

For `C=C(Br)C(=O)N1CCN(C(=O)CCSc2ccc3ccccc3c2)CC1`, the inhibition is 46.4%. `Cc1cc(C)c(C)c(S(=O)(=O)N2CCN(c3ncnc4sc(C)c(C)c34)CC2)c1C`: the inhibition is 19.8%. On to `Cc1cc(NC(=O)CSc2nc3sc4c(c3c(=O)[nH]2)CCC(C)C4)no1` (configuration not stated), for which the inhibition was 11%.

For the molecule `CCOC(=O)c1c(C)[nH]c(C(=O)OCC(=O)NCc2ccco2)c1C`, the inhibition was 15.6%. For `COc1ccc(/C=N/c2cc(C)ccc2C)cc1OC`, the inhibition was -2.55%. Consider `Cn1ncc2c1ncn1nc(-c3ccc(Cn4cc(Cl)cn4)o3)nc21`, for which the inhibition is -1.86%.

Take `O=C(O)c1ccc(N2CCN(C(=O)COc3cccc(F)c3)CC2)cc1`: the inhibition stood at 32.3%. For `O=C(Nc1ccccc1)N1CC(O)C(N2CCN(Cc3ccccc3)CC2)C1` (configuration not stated) the value was 2.55%; for `CC(C)(C)CN(Cc1cccc(CN)c1)C(=O)c1ccc(-c2ccc(F)cc2)nc1`, 19.8 to 42.8%. Turning to `CCCC#CC(=O)NCC(=O)Nc1ccc2c3c(cccc13)-c1ccccc1-2`, the inhibition came out at 6.06%. Consider `CSc1cccc2c(C)cc(N3CCN(c4ccc(F)cc4)CC3)nc12`, for which the inhibition was 9.17%.

As for `Cc1ccc(SCC(=O)Nc2ccc(C(=O)NC(C)(C)C)cc2)cc1`, the inhibition worked out at 8.67%. For `N#C/C(=C\c1ccc(-c2cc([N+](=O)[O-])ccc2Cl)o1)C(=O)Nc1ccccc1C(=O)O` the value was 3.59%; for `O=S(=O)(c1cc(-c2ccon2)cs1)N1CCN(Cc2ccc3c(c2)OCO3)CC1`, 13.4%; for `O=C(CCCc1ccc([N+](=O)[O-])cc1)N1CCN(c2ccccc2F)CC1`, 25.6%.

On to `Cc1cc(NC(=O)CSc2nc3sc4c(c3c(=O)[nH]2)CCC(C(C)(C)C)C4)no1` (configuration not stated), for which the inhibition was 15.4%. For the molecule `O=c1/c(=C/C=C/c2ccc([N+](=O)[O-])o2)sc2nc3ccccc3n12`, the inhibition came to 5.82%. `CC(C)CC1C(=O)NC(C)CN1C(=O)c1ccc(-c2ccccc2)cc1` (configuration not stated): the inhibition was determined as 32.8%. For the molecule `CCOc1ccc(N2C(=O)/C(=C3\C(=O)Nc4ccc(Br)cc43)SC2=S)cc1`, the inhibition was -3.35%. For `CCOc1ccc(N2C(=O)/C(=C\c3sccc3C)C(C(=O)OC)=C2C)cc1` the value was 4.09%; for `CC1=NC(c2cccc(C)c2)C(O)=C1/C=C1/C(=O)N(c2ccc(C)cc2C)N=C1C` (configuration not stated), 10.5%. For the molecule `COc1ccc(/C(N)=N/OC(=O)COc2ccc(C(C)(C)C)cc2Br)cc1OC`, the inhibition stood at 6.68%. On to `Cn1cc(Cl)c(C2NN=C(SCC(=O)Nc3ccc(C(C)(C)C)cc3)S2)n1` (configuration not stated), for which the inhibition worked out at 43.4%. Consider `Cc1oc(C(C)(C)C)cc1C(=O)NCCNC(=O)c1cc(C(C)(C)C)oc1C`, for which the inhibition stood at 7.68%.

On to `O=C1N=C(Nc2ccccc2)SC1Cc1ccc(-c2cccc(Br)c2)o1` (configuration not stated), for which the inhibition was -0.74%. Turning to `COc1ccc(C(=O)Oc2c(Br)cc(Br)c3cccnc23)cc1`, the inhibition was found to be 0.32%.

Consider `CCc1ccc2c(c1)c1nnc(SCC(=O)Nc3nnc(C(C)C)s3)nc1n2C`, for which the inhibition worked out at 21.7%. For the molecule `C=C(C)c1cccc(C(C)(C)NC(=O)N2CCN(C(=O)OCC)CC2)c1`, the inhibition came to 10.5%. With `CCCCOCCCNc1cc(-c2cccc(C)c2)ncn1`, the inhibition came out at 9.16%. The same measure for `COc1ccc(N2C(=O)/C(=C/c3ccc(O)c([N+](=O)[O-])c3)SC2=S)cc1`: 4.83%; for `Cc1cc(C(F)(F)F)nc2sc3c(c12)NC(c1c(Br)cnn1C)NC3=O` (configuration not stated): -1.36%; for `CCN1CCN(c2cc(C)c3ccc(Cl)cc3n2)CC1`: 14.2%. With `Cc1c(Cl)c(-c2nnc(NCC(C)C)s2)nn1C`, the inhibition turned out to be 7.92%. For the molecule `CCc1cc2c(cc(C(=O)NCCc3ccc(OC)c(OC)c3)n2C)s1`, the inhibition is 35.1%.

In the case of `CC(C)(C)c1ccc(NC(=O)COC(=O)c2ccc([N+](=O)[O-])s2)cc1`, the inhibition amounted to 10.7%. The same measure for `Cc1cc(OCC(=O)Nc2ccc(-c3nc4ncccc4o3)cc2)ccc1Cl`: 4.63%; for `Cn1ncc2c(Cl)nc(-c3cc4cc([N+](=O)[O-])ccc4o3)nc21`: -0.99%; for `O=C(COc1ccccc1Cl)N1CCN(c2ccc([N+](=O)[O-])cc2)CC1`: 46.1%. Take `CCC(C)c1ccc(OCC(=O)Nc2cc(OC)c(OC)cc2C(=O)O)cc1` (configuration not stated): the inhibition is -8.29%. For `Cn1ncc(Cl)c1C(=O)NC1CCC(C(C)(C)C)CC1` (configuration not stated) the value was 15%.

As for `CCCCCCCCCCCC[N+](C)(C)CC(O)C(O)C(O)C(O)CO` (configuration not stated), the inhibition worked out at 36.7%. In the case of `O=C(COc1ccccc1F)N1CCN(c2cccc([N+](=O)[O-])c2)CC1`, the inhibition stood at 15.2%. For `Cc1ccccc1Nc1nc(C2(C)CC3(CC(COCC(C)C)OC3=O)C(=O)O2)cs1` (configuration not stated) the value was 40.8%; for `COc1ccc2oc(C(=O)NCCNC(=O)C3C(C=C(C)C)C3(C)C)cc2c1` (configuration not stated), 25.5%. The same measure for `Cc1c(Br)cc(C(=O)OCC(=O)c2ccccc2)c(C)c1C`: 6.54%; for `Cc1ccc2cc(C#N)c(N3CCCN(C(=O)c4ccc(F)cc4F)CC3)nc2c1`: 46.4%. On to `O=C(O)c1ccc(N2CCN(C(=O)COc3cccc(C(F)(F)F)c3)CC2)cc1`, for which the inhibition worked out at 43%. Consider `CCCCC(CC)C(=O)Nc1nnc(C2CCCCC2)s1` (configuration not stated), for which the inhibition turned out to be 7.68%.

Turning to `CC(C)(C)CN(Cc1cccc(CN)c1)C(=O)c1ccc(-c2ccccc2)nc1`, the inhibition stood at 32.5%. Take `CON1CC/C(=C\c2cc(C(C)(C)C)c3c(c2)C(C)(C)CO3)C1=O`: the inhibition was determined as 30.3%. For the molecule `CCCCOc1ccc(S(=O)(=O)N2CC(NCc3ccco3)CC2C(=O)CNO)cc1` (configuration not stated), the inhibition turned out to be 38%. Take `CCc1nc(C)cc(NCC(=O)C2(O)CC3(C)CCC4C5C=CC(=O)C=C5CCC45C3C25)c1O` (configuration not stated): the inhibition stood at 17.5%. Turning to `CCc1ccc(OCC(=O)Nc2ccc(-c3nc4ccccc4o3)cc2)cc1`, the inhibition turned out to be 34.7%. Consider `CC(C)c1ccc(NC(=O)c2cc([N+](=O)[O-])ccc2Cl)cc1`, for which the inhibition was determined as 12.1%. As to `CC(C)/C=C/C(=O)N1CCN(C(=O)C2CCC3C4CC=C5CC(O)CCC5(C)C4CCC23C)CC1` (configuration not stated), the inhibition stood at 13.3%.

Regarding `CN(C)CCCCN(CCCN(C)C)Cc1cccc2ccccc12`, the inhibition is 36.2%.

For the molecule `COc1cc(C(=O)Nc2ccc(C(C)=O)cc2)c(Br)c(OC)c1OC`, the inhibition came to 16.9%. `CC[n+]1c(Cc2nn3c(C)cc(C)nc3[n+]2CC)nn2c(C)cc(C)nc21`: the inhibition came to 2.48%. Turning to `Cc1nn(-c2ccccc2)c(O)c1/N=C1\C(=O)N(C)c2ccc(Br)cc21`, the inhibition turned out to be 1.44%.

Take `O=C(c1ccco1)N1CCN(C(=O)C2CCCN2C(=O)CC2C=CCC2)CC1` (configuration not stated): the inhibition stood at 5.7%.

`Cc1nc(N2CCN(c3ccccc3F)CC2)c2c(C)c(C)sc2n1`: the inhibition is -2.48%.
